Test results taken from BindingDB's records for doi:10.1016/j.bmcl.2010.04.101 (Indian Institute of Technology, 2010).
pKi: −log10 of the molar value.

Biological target: T1, Membrane-bound transcription factor site-1 protease (Homo sapiens, UniProt Q14703)
T1 sequence (Q14703 whole entry): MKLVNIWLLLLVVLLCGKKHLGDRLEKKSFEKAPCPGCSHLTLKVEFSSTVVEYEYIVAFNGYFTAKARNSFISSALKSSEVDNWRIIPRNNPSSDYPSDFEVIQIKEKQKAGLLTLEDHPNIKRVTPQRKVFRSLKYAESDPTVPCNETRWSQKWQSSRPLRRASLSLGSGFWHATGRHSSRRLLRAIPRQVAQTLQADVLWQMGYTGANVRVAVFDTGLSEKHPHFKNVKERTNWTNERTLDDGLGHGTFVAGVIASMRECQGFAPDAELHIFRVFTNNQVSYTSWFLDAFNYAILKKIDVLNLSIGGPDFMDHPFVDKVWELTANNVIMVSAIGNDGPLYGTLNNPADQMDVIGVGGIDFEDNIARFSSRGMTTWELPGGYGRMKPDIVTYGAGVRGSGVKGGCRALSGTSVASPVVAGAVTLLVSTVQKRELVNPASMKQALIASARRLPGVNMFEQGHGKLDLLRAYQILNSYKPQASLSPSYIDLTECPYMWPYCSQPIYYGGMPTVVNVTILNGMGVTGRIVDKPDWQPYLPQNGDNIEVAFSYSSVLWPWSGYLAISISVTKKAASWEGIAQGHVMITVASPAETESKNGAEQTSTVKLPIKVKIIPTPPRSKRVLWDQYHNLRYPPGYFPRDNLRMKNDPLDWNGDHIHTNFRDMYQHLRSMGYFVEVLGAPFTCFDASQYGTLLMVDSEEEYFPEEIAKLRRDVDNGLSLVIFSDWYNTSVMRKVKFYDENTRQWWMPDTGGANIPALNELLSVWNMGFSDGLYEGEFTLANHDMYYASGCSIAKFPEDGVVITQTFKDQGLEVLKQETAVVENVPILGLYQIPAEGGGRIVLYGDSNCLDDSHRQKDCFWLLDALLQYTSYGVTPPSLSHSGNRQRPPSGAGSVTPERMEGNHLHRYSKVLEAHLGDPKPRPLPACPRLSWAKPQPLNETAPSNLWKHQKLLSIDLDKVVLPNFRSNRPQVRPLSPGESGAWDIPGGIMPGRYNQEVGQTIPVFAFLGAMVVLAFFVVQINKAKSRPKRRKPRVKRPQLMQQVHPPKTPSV
Experiment: Inhibition of human recombinant soluble Kexin isozyme 1
Method in brief: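 Recombinant soluble human SKI-1 (activity normalized to 10 pmol Abz-peptide released per µL per h, 37 °C). Only the E-form was tested, at varying concentrations, with quenched fluorogenic Abz-Q-GPC251–263-Tyx substrate in Tris/Mes/2 mM CaCl2 buffer at 37 °C. RFU (ex 320/em 420 nm) were read from 0–6 h and converted to cleavage rates. Ki came from Dixon plots at 0.1, 0.05 and 0.025 mM substrate.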

Structure (SMILES)	pKi
O=C(COc1ccccc1/N=N/c1ccccc1OCC(=O)N[C@@H](Cc1ccccc1)C(=O)N[C@@H](Cc1ccccc1)C(=O)O)N[C@@H](Cc1ccccc1)C(=O)N[C@@H](Cc1ccccc1)C(=O)O	3.85
O=C(O)CNC(=O)COc1ccccc1/N=N/c1ccccc1OCC(=O)NCC(=O)O	3.58
O=C(COc1ccccc1/N=N/c1ccccc1OCC(=O)N[C@@H](Cc1ccccc1)C(=O)OCc1ccccc1)N[C@@H](Cc1ccccc1)C(=O)OCc1ccccc1	4.93
O=C(COc1ccccc1/N=N/c1ccccc1OCC(=O)N[C@@H](Cc1ccccc1)C(=O)O)N[C@@H](Cc1ccccc1)C(=O)O	3.65
CC(C)[C@H](NC(=O)COc1ccccc1/N=N/c1ccccc1OCC(=O)N[C@H](C(=O)O)C(C)C)C(=O)O	4.12
CC(C)[C@H](NC(=O)COc1ccccc1/N=N/c1ccccc1OCC(=O)N[C@H](C(=O)OCc1ccccc1)C(C)C)C(=O)OCc1ccccc1	3.90
